S1P4 agonist = activates the human S1P4 receptor. actives 0.35% (n = 220,000). S1P4-expressing cell line, agonist reporter assay. activation, % at 4.98 µM; in the data active = activation above about 11%
HMGR II inh = inhibitors of class II HMG-CoA reductase from Enterococcus faecalis. purified E. faecalis HMGR, NADPH absorbance 340 nm kinetic. inhibition, % at 10 µM. actives 0.41% (n = 190,000). AID 1066;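 active = inhibition above a set limit, the median over all tested compounds plus 3 SD, cut at about 9.5% in these data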;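 note: enzyme runs in reverse so mevalonate oxidation gives rising NADPH absorbance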
S1P3 antagonist = blocks the human S1P3 receptor | inhibition, % at 4.98 µM | Q99500 | CHO S1P3 NFAT-BLA reporter, FRET fluorescence, antagonist mode | AID 485 | actives 0.27% (n = 170,000);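 active = inhibition above the plate cutoff, the mean inhibition of test wells on that plate plus 3 SD, cut at about 28% in these data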;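 note: cells challenged with S1P at its EC80 of 0.8 µM; blue over green emission ratio from cleaved BLA substrate after 4 h stimulation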
Calb biofilm kill = mixture kills Candida albicans biofilm cells; C. albicans biofilm persisters + clotrimazole, fluorescence viability; primary screen in compound mixtures of four per well; inhibition, % at 7.6 µM; actives 0.02% (n = 120,000); AID 1242;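 active = inhibition above 30.3% in the primary screen of four-compound pools, then above 30% when the compound was retested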;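 note: compounds exposed to preformed 24 h biofilms for 48 h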
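System: C. albicans CAF4-2 wild-type biofilms; Medium: RPMI/MOPS medium, pH 7.0; Reagent: Clotrimazole, 50 µg/mL; Times: biofilm formation 24 h, compound exposure 48 h, 37 °C; Detection: 2-h Alamar Blue fluorescence, 535/590 nm excitation/emission; Evaluation: percent inhibition of biofilm viability.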
S1P4 antag = blocks the human S1P4 receptor; O95977; S1P4-expressing cells, antagonist mode, reporter read-out; inhibition, % at 4.98 µM; actives 0.26% (n = 220,000); in the data active = inhibition above about 29%
Rad51 HR inh = Rad51 (human) homologous recombination inhibition; Q06609; hRad51 DNA strand exchange, fluorescence dequenching; inhibition, % at 10 µM; actives 0.085% (n = 200,000);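 active = inhibition above 40% at the single screening dose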
Target sequence (Q06609 whole entry, looked up): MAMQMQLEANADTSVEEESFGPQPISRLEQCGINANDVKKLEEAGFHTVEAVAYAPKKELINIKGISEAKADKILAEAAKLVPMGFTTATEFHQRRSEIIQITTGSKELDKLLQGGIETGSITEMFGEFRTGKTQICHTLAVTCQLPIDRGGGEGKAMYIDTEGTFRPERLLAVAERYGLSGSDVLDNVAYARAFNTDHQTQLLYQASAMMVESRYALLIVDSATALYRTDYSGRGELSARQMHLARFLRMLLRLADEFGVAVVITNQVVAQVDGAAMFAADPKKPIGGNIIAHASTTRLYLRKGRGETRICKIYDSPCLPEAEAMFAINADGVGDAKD
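System: human Rad51 nucleoprotein filaments preassembled on unlabelled ssDNA. Reagent: labelled 47-mer dsDNA for strand exchange. Schedule: 30-min compound preincubation and 15-min exchange, both room temperature. Measured by: FRET fluorescence dequenching, excitation 485 nm, emission 520 nm. Read-out: Fluorescence-based percent inhibition, control- and blank-normalised. Benchmarks: plate controls and plate blanks.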
Each line names hits and unclear results; the compound was inactive in the other large screens. Only some compounds are listed: those with a hit (about 1.2% of all), similar ones and a draw of the others.

CCOC(=O)c1cc(-c2ccc(OC)cc2)n(CCC(=O)NC2CCN(Cc3ccccc3)CC2)c1C	HMGR II inh 10
COc1ccc(OC)c(C(C)NC(=O)c2ccco2)c1 (stereo not drawn)	none (no result: Calb biofilm kill)
CCOc1ccc(OCC)c(NC(=O)C2CCCN(c3ncccn3)C2)c1 (stereo not drawn)	none (no result: Calb biofilm kill, Rad51 HR inh)
O=C(/C=C/c1cccnc1)/C=C/c1cccnc1	S1P4 antag 98 (no result: HMGR II inh)
COCCn1c(COc2ccc(Cl)cc2)nnc1SCC(N)=O	S1P3 antagonist 62 (no result: Calb biofilm kill)
Cc1ccc(NC(=O)COC(=O)CCc2ccc(S(=O)(=O)N3CCOCC3)cc2)c(C)c1	none
COc1ccc(NS(=O)(=O)c2ccc(NC(=O)C(CCSC)NC(N)=O)cc2)cc1 (stereo not drawn)	Rad51 HR inh 42 (no result: HMGR II inh)
CCOC(=O)c1ccc(N2CSC3=C(C#N)C(c4cccs4)CC(=O)N3C2)cc1 (stereo not drawn)	S1P3 antagonist 96 (no result: Calb biofilm kill)
CC(C)CCOc1ccccc1C(N)=O	HMGR II inh 9.7
Cc1ccc(C(=O)NC(NCc2ccco2)C(Cl)(Cl)Cl)cc1 (stereo not drawn)	none
Cc1cc(C)c(S(=O)(=O)c2ccccc2)c(OC(=O)c2c(F)cccc2F)n1	HMGR II inh 14
Cc1ccc(S(=O)(=O)ON2C(=O)c3ccccc3C2=O)c(C)c1	HMGR II inh 17
Cc1ccc(NC(=O)CCc2ccc(S(=O)(=O)N3CCOCC3)cc2)c(C)c1	HMGR II inh 15 (no result: S1P3 antagonist, Calb biofilm kill)
O=C1CCC(C(=O)OCc2cc(Cl)ccc2OC(F)F)N1 (stereo not drawn)	none (no result: Calb biofilm kill)
Cc1cc(C)nc(N/N=C2/CCCC/C2=C\c2ccccc2)n1	HMGR II inh 14
CCN(CC)CCOc1nc(C)nc2c1oc1ccccc12	HMGR II inh 14 (no result: Calb biofilm kill)
CCN(CC)CCCOc1nc(C)nc2c1oc1ccccc12	none (no result: Calb biofilm kill)
C=CCN(CC=C)CCOc1cc(C)ccc1[N+](=O)[O-]	Rad51 HR inh 42
Clc1ccc(CN2CCC(Cc3ccccc3)CC2)cc1	none
Cc1cc(N)ccc1N1CCCC1	Rad51 HR inh 60 (no result: S1P3 antagonist, Calb biofilm kill)
Cc1cc(=O)[nH]c(N/N=C/c2ccc(N(C)C)cc2)n1	HMGR II inh 14
O=C(C1=NN(c2ccccc2)C2C(=O)N(c3ccc(Cl)cc3)C(=O)C12)c1ccccc1 (stereo not drawn)	none
O=c1cnnc(Nc2ccc(Nc3ccccc3)cc2)[nH]1	none
Cn1c(Cn2c(=O)sc3ccccc32)nnc1SCC(=O)N1CCN(c2ccccc2)CC1	none (no result: Calb biofilm kill, Rad51 HR inh)
O=C(Cn1cc(C(=O)C(F)(F)F)c2ccccc21)N1CCOCC1	HMGR II inh 14
CC(C)Cc1nc(SCC(=O)NCc2ccccc2)n[nH]1	none (no result: Calb biofilm kill, Rad51 HR inh)
COc1cc(OC)cc(-c2nnc(SCC(=O)N3CCOCC3)o2)c1	none (no result: Calb biofilm kill)
CCn1c(C)cc(/C=C2/NC(=O)N(c3ccccc3)C2=O)c1C	none
Cc1onc(-c2c(F)cccc2Cl)c1C(=O)N1C=CC(C(F)(F)F)=NCC1	none (no result: S1P3 antagonist, Calb biofilm kill)
Cc1ccccc1CO/N=C/c1[nH]ncc1Br	none (no result: HMGR II inh)
Cc1ccc(OCc2nnc(SCC(N)=O)n2N)cc1	none
O=C(COc1ccccc1C(=O)N/N=C\c1ccc(O)c(O)c1)N/N=C/c1ccc(O)c(O)c1	HMGR II inh 29 (no result: S1P3 antagonist, Calb biofilm kill, Rad51 HR inh)
Cc1cc(C)c(S(=O)(=O)ON2C(=O)c3ccccc3C2=O)cc1C	none (no result: S1P3 antagonist, Calb biofilm kill)
Cc1c(C)c2cc(Cl)c(O)c(CN3CCCC(C)C3)c2oc1=O (stereo not drawn)	none (no result: S1P3 antagonist, Calb biofilm kill)
Cc1nn(-c2ccccc2)c(Cl)c1/C=N/NC(=O)c1ccc(NS(=O)(=O)c2cccs2)cc1	HMGR II inh 9.6
CCS(=O)(=O)n1nc(-c2ccco2)nc1N	HMGR II inh 10
Cc1ccc(O)c(C(=O)c2cnc3c(c2)c(-c2ccc(F)cc2)c(C#N)c(=O)n3C)c1	none
O=C1C=CC(=O)N1CCCCCCN1C(=O)C=CC1=O	S1P4 antag 79
O=c1c2cc3ccccc3n2cnn1Cc1ccccc1F	none (no result: Calb biofilm kill)
CCOC(=O)c1c(CN(CC)CC)oc2ccc(OC)cc12	HMGR II inh 12 (no result: S1P3 antagonist)
C=C(C)Cn1c(-c2ccncc2)n[nH]c1=S	HMGR II inh 19
O=C(c1ccc(NS(=O)(=O)c2cccc3cccnc23)cc1)N1CCOCC1	none (no result: HMGR II inh, Calb biofilm kill)

Screening results from PubChem.
